Results pooled from the literature.
Compare with care: the assays were run in different laboratories.
Target: Tyrosine-protein kinase BTK (BTK, Homo sapiens, UniProt Q06187)

Compound	effect on	method	concentration	remaining binding [%]
O=C(N1CCS(=O)(=O)CC1)N1C[C@H](c2ccc(OC(F)(F)F)cc2)C[C@H](c2nc(C3CC3)no2)C1	cell-free assay	competition with immobilised ligand	1 µM	100
CCN1CCN(Cc2ccc(C(=O)Nc3ccc(C)c(Oc4ccc5c(c4)CC(=O)N5)c3)cc2C(F)(F)F)CC1	binding	competition with immobilised ligand	1 µM	100
CNC(=O)[C@@H]1CC[C@@H](n2c(-c3ccc4cnccc4c3)nc3ccc(C(=O)NCc4cccc(C(N)=O)c4)cc32)C1	binding	competition with immobilised ligand	1 µM	96
O=C1CCc2cc(Nc3cc(OC4CCOCC4)c([N+](=O)[O-])cc3Cl)ccc2N1	cell-free assay	competition with immobilised ligand	1 µM	100
CC(C)(C)c1ccc(-c2nc(CBr)nn2-c2cccc(O)c2)cc1	cell-free assay	competition with immobilised ligand	10 µM	83
CN(CCCC(F)(F)F)c1nccc(-c2cnn3ncccc23)n1	binding		1 µM	100
C[C@@H]1CN(c2ccc3ncc(-c4ccc5[nH]nc(C6CC6)c5c4)n3n2)C[C@H](C)O1	binding	competition with immobilised ligand	50 nM	67
O=C(Nc1cccnn1)N1CC(C/C=C/c2cncc(Oc3ccc(C(F)(F)F)cn3)n2)C1	cell-free assay	competition with immobilised ligand	1 µM	59
O=C(c1ccc(Nc2nccc(-c3cc4ccccc4s3)n2)cc1)N1CCC(N2CCCC2)CC1	binding	competition with immobilised ligand	1 µM	87
O=C(Nc1c[nH]nc1C(=O)NC1CCNCC1)c1cc(F)cc(F)c1	binding	competition with immobilised ligand	1 µM	100
CN(C)c1ncc(F)c(-c2cnn3ncccc23)n1	binding		1 µM	75
Cn1cc(Cl)c2c(Oc3c(F)cc(Nc4cc(Cl)nc(N)n4)cc3F)ccnc21	cell-free assay	competition with immobilised ligand	0.1 µM	84
O=C(NCCCN1CCOCC1)c1ccc(Nc2ncc(Cl)c(-c3ccc(Cl)s3)n2)cc1	binding	competition with immobilised ligand	1 µM	100
Cc1nc(C2CCN(C(=O)c3ccc(OC(F)(F)F)cc3N)CC2)c2ncc(N3CCN(C)CC3)cc2n1	cell-free assay	competition with immobilised ligand	1 µM	87
COc1ncc2cc3ccccc3nc2c1C#N	cell-free assay	competition with immobilised ligand	5 µM	100
N#Cc1ccc(Nc2ccc3[nH]c(=O)[nH]c3c2)c(Cl)c1	cell-free assay	competition with immobilised ligand	1 µM	100
C[C@H]1CCN(c2nccc(-c3cnn4ncccc34)n2)C1	binding		1 µM	95
O=C(NCCCN1CCOCC1)c1ccc(Nc2nccc(-c3cc4ccccc4s3)n2)cc1	binding	competition with immobilised ligand	1 µM	77
CC1CCCN1c1nccc(-c2cnn3ncccc23)n1 (stereo not drawn)	binding		1 µM	100
Cc1ccc(-n2nc(C(C)(C)C)cc2NC(=O)Nc2ccc(-n3c(N)c(C(N)=O)c4nc5ccc(NCCCN)cc5nc43)cc2)cc1	cell-free assay	competition with immobilised ligand	1 µM	3.3
c1cnn2ncc(-c3ccnc(N4CCC45COC5)n3)c2c1	binding		1 µM	89
COc1cnc(Nc2cccc(S(N)(=O)=O)c2)nc1N1CCN(c2ccccc2)CC1	binding	competition with immobilised ligand	1 µM	80
Nc1c(C(=O)NCc2ccc(C(=O)NCCCC3CCCCC3)cc2)cnn1-c1ccccc1	cell-free assay	competition with immobilised ligand	0.1 µM	100
CN(C)c1nccc(-c2cnc3ncccn23)n1	binding		1 µM	68
